According to ChEMBL document CHEMBL4706642, “Discovery of a Potent Dual Inhibitor of Acetylcholinesterase and Butyrylcholinesterase with Antioxidant Activity that Alleviates Alzheimer-like Pathology in Old APP/PS1 Mice” (J Med Chem, 2021):
The source made the active and inactive calls.

How the values were obtained:
Cholinesterase [1] = biological target: T1, Cholinesterase (Homo sapiens, UniProt P06276); experiment: Inhibition of human serum BChE using butyrylthiocholineiodide as substrate preincubated for 20 mins followed by substrate addition by Ellman's method; assay type: cell-free
T1 sequence (P06276 whole entry): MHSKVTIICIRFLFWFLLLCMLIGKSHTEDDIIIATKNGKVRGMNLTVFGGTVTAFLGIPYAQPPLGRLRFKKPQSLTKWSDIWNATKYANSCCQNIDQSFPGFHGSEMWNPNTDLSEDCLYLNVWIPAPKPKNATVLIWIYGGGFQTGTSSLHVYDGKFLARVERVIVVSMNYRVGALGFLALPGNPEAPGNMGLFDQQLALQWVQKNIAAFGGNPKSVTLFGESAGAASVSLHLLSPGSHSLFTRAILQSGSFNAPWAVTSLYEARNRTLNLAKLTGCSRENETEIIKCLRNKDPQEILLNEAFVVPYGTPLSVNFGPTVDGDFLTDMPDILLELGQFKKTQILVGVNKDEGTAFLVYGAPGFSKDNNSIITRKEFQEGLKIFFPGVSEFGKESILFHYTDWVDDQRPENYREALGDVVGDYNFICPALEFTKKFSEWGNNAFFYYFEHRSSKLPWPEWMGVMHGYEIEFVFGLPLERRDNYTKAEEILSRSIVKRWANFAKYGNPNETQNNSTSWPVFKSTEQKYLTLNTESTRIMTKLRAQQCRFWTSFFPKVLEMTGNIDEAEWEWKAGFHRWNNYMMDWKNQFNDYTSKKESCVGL
In short: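 Enzyme was 0.02 U/mL human recombinant AChE or human serum BChE. Non-enzymatic hydrolysis was corrected. IC50 came from a % inhibition vs log[I] regression. Selectivity = IC50 hBChE/IC50 hAChE. Mean ± SEM of ≥2 experiments, each in duplicate/triplicate.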

Acetylcholinesterase = Acetylcholinesterase (Homo sapiens, UniProt P22303); experiment: Mixed-type inhibition of recombinant human AChE using varying concentration of acetylthiocholine iodide as substrate at 0.17 to 1.36 nM by Lineweaver-burk plot analysis
Acetylcholinesterase, sequence (P22303 whole entry): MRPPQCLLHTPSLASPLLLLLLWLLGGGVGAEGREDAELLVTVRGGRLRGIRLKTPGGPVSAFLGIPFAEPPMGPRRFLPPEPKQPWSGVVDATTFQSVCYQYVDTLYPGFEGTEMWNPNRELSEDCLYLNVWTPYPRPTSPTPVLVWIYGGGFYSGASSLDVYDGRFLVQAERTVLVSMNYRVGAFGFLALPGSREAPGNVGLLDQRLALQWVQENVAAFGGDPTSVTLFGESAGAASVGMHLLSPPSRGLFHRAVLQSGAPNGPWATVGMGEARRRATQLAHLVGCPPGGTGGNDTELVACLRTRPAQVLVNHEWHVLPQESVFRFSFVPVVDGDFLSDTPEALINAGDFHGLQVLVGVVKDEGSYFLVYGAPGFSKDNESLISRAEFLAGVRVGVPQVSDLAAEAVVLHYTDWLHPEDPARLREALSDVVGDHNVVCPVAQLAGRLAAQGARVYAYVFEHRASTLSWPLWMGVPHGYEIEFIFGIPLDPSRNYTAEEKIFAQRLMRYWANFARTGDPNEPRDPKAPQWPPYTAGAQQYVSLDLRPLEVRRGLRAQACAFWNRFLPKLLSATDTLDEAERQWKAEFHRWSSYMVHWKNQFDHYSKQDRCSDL
In short: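 Kinetics on human recombinant AChE with acetylthiocholine at 0.113–0.566 mM and inhibitor at 0.17–1.36 nM. Lineweaver–Burk plots were fitted by weighted least squares. Ki was taken as the negative x-intercept of a replot of slopes vs [I]. K'i came from a plot of apparent 1/vmax vs [I]. Two independent experiments, each in triplicate.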

[2] = Drug distribution in wild type C57BL6 mouse liver at 2 mg/kg, ip thrice a week for 2 weeks observed after 4 hrs post last dose by HPLC/MS/MS analysis; assay type: ADME, organism-based; settings: in vivo, 336 h
[3] = Drug distribution in wild type C57BL6 mouse brain at 2 mg/kg, ip thrice a week for 2 weeks observed after 4 hrs post last dose by HPLC/MS/MS analysis; assay type: ADME, organism-based; settings: in vivo, 336 h
Mus musculus [4] = experiment: Cognitive enhancing effect in 6 months young APP/PS1 double mutant-transgenic mouse model assessed as increase in preference index for object at 2 mg/kg, ip administered thrice a week for 4 weeks by novel object localization test; assay type: functional, organism-based
In short: (§1)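 Male APP/PS1 mice received 2 mg/kg i.p. in saline (or vehicle), three times per week for 4 weeks. Preference index = time exploring the relocated or novel object divided by total time exploring both objects. Mean ± SEM, n = 7 per group; one-way ANOVA with Bonferroni post hoc.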

Mus musculus [5] = experiment: Memory enhancement effect in 6 months young APP/PS1 double mutant-transgenic mouse model at 2 mg/kg, ip administered thrice a week for 4 weeks by memory flexibility text; assay type: functional, organism-based
In short: (§2)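 Memory flexibility test in male APP/PS1 mice treated i.p. with 2 mg/kg in saline (or vehicle), three times weekly for 4 weeks. The number of trials to reach criterion was counted on each testing day over 4 days. Mean ± SEM, n = 7 per group; one-way ANOVA with Bonferroni post hoc.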

Mus musculus [6] = experiment: Memory enhancement effect in 11 months old APP/PS1 double mutant-transgenic mouse model assessed as number of trials required to reach criterion at 2 mg/kg, ip administered thrice a week for 4 weeks measured on trail day 1 by memory flexibility text; assay type: functional; in short: as §2
Mus musculus [7] = experiment: Antialzheimer activity in 6 months young APP/PS1 double mutant-transgenic mouse model assessed as amyloid beta42 levels in hippocampus at 2 mg/kg, ip administered thrice a week for 4 weeks by ELISA; assay type: functional, organism-based
In short: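 Male APP/PS1 mice received 2 mg/kg i.p. in saline (or vehicle), three times weekly for 4 weeks. After the behavioral tests, hippocampus was collected and Aβ40 and Aβ42 were measured with a specific ELISA kit. Mean ± SEM, n = 7 mice per group; one-way ANOVA with Bonferroni post hoc.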

Mus musculus [8] = experiment: Antialzheimer activity in 6 months young APP/PS1 double mutant-transgenic mouse model assessed as time interval between two EPSPs in CA3 region of hippocampus at 2 mg/kg, ip administered thrice a week for 4 weeks at 10 ms stimulus interval by fluorescence microscopy based electrophysiology method (reference value: 3.18 +/- 0.8 ms); assay type: functional
In short: (§3)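 Paired-pulse facilitation in hippocampal slices from male APP/PS1 mice dosed i.p. with 2 mg/kg in saline (or vehicle), three times per week for 4 weeks. Two EPSPs were evoked at intervals of 10–200 ms, and the index is the R2/R1 fEPSP slope ratio. Mean ± SEM of 9 slices from 3 mice per group; two-way ANOVA with Bonferroni post hoc.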

Mus musculus [9] = experiment: Antialzheimer activity in 11 months old APP/PS1 double mutant-transgenic mouse model assessed as time interval at which EPSP-evoked calcium-dependent vesicle release in CA3 region of hippocampus causing short-term plasticity at 2 mg/kg, ip administered thrice a week for 4 weeks measured at 10 ms interval by fluorescence microscopy based electrophysiology method (reference value: 2.05 +/- 0.2 ms); assay type: functional; in short: as §3
Mus musculus [10] = experiment: Antialzheimer activity in 11 months old APP/PS1 double mutant-transgenic mouse model assessed as fiber volley amplitude in CA3 region of hippocampus at 2 mg/kg, ip administered thrice a week for 4 weeks followed by stimulation with 1 to 10 uA EPSP by fluorescence microscopy based electrophysiology method (reference value: 0.826 +/- 0.169 mV/ms); assay type: functional
In short: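 Hippocampal slices from male APP/PS1 mice given 2 mg/kg i.p. in saline (or saline alone), three times per week for 4 weeks. Input–output curves were built from evoked fEPSP slopes and fiber volley amplitudes, with values taken at the maximum current intensity. Mean ± SEM of 9 slices from 3 mice per group; two-way ANOVA with Bonferroni post hoc.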

Mus musculus [11] = experiment: Antialzheimer activity in 11 months old APP/PS1 double mutant-transgenic mouse model assessed as theta burst induced-long term potentiation in CA3 region of hippocampus at 2 mg/kg, ip administered thrice a week for 4 weeks by fluorescence microscopy based electrophysiology method (reference value: 83.9 +/- 21.1 %); assay type: functional
Mus musculus [12] = experiment: Neuroprotective activity in 6 months young APP/PS1 double mutant-transgenic mouse model assessed as decrease in 4-hydroxy-2-nonenal levels in hippocampus at 2 mg/kg, ip administered thrice a week for 4 weeks by Hoechst staining based immunofluorescence analysis; assay type: functional, organism-based
In short: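 Hippocampal 4-hydroxy-2-nonenal was assessed by immunofluorescence with Hoechst counterstain in male APP/PS1 mice given 2 mg/kg i.p. in saline (or vehicle), three times weekly for 4 weeks. Mean ± SEM, n = 4 mice per group; one-way ANOVA with Bonferroni post hoc.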

Mus musculus [13] = experiment: Antiinflammatory activity in 11 months old APP/PS1 double mutant-transgenic mouse model assessed as reduction in GFAP level in hippocampus at 2 mg/kg, ip administered thrice a week for 4 weeks by Hoechst staining based immunofluorescence analysis; assay type: functional, organism-based
In short: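 Hippocampal GFAP immunofluorescence with Hoechst nuclear counterstain in male APP/PS1 mice after 2 mg/kg i.p. in saline (or vehicle), three times per week for 4 weeks. Mean ± SEM, n = 4 mice per group; one-way ANOVA with Bonferroni post hoc.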

Mus musculus [14] = experiment: Cognitive enhancing effect in 6 months young APP/PS1 double mutant-transgenic mouse model assessed as effect on time spent on moving along the field at 2 mg/kg, ip administered thrice a week for 4 weeks by LOF test; assay type: functional, organism-based
In short: (§4)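 Open-field locomotor test in male APP/PS1 mice after 2 mg/kg i.p. in saline (or vehicle), three times per week for 4 weeks. Read-outs were time spent moving and number of crossings of the central area of a transparent cage. Mean ± SEM, n = 7 per group; one-way ANOVA with Bonferroni post hoc.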

Mus musculus [15] = experiment: Cognitive enhancing effect in 6 months young APP/PS1 double mutant-transgenic mouse model assessed as effect on number of times animal crossing central area in transparent cage at 2 mg/kg, ip administered thrice a week for 4 weeks by LOF test; assay type: functional, organism-based; in short: as §4
Cholinesterase [16] = biological target: T1, Cholinesterase; experiment: Inhibition of human serum BChE using butyrylthiocholineiodide as substrate preincubated for 20 mins followed by substrate addition by Ellman's method relative to parent compound; assay type: cell-free
Mus musculus [17] = experiment: Cognitive enhancing effect in 11 months old APP/PS1 double mutant-transgenic mouse model assessed as increase in preference index for object at 2 mg/kg, ip administered thrice a week for 4 weeks by novel object recognition test; assay type: functional, organism-based; in short: as §1
Mus musculus [18] = experiment: Cognitive enhancing effect in 11 months old APP/PS1 double mutant-transgenic mouse model assessed as increase in preference index for object at 2 mg/kg, ip administered thrice a week for 4 weeks by novel object localization test; assay type: functional, organism-based; in short: as §1

Row | SMILES | IC50 (Cholinesterase [1]) [nM] | Kd (Acetylcholinesterase) [nM] | inhibition (Acetylcholinesterase; dose 0.17-1.36 nM) | Drug uptake [2] | Drug uptake [3] | Activity (Mus musculus [4]) | Activity (Mus musculus [5]) | Activity (Mus musculus [6]) | Activity (Mus musculus [7]) | Time (Mus musculus [8]) [ms] | Time (Mus musculus [9]) [ms] | Activity (Mus musculus [10]) [mV] | Activity (Mus musculus [11]) [%] | Activity (Mus musculus [12]) | Activity (Mus musculus [13]) | Activity (Mus musculus [14]) | Activity (Mus musculus [15]) | fold change (FC) (Cholinesterase [16]) | Activity (Mus musculus [17]) | Activity (Mus musculus [18])
1 | COc1cc(CNC(=O)CCCCCCNc2c3c(nc4cc(Cl)ccc24)CC2C=C(C)CC3C2)ccc1O (stereo not given) | 30.6 | 0.94 | Active | Active | Active | inactive | inactive | 14 | inactive | 3.44 | 2.32 | 0.808 | 124.3 | inactive | Active | inactive | inactive |  |  | 
2 | COc1cc(CNC(=O)Cc2cn(CCCCC3=CC4Cc5nc6cc(Cl)ccc6c(N)c5C(C3)C4)nn2)ccc1O (stereo not given) | 7.3 |  |  | Active | Active | inactive | inactive | 13 | inactive | 1.93 | 1.96 | 1.039 | 111 | inactive | Active | inactive | inactive | 25 | Active | Active
